Experimental data from different studies.
Compare with care: the assays were run in different laboratories.
CDK5 with p35: Cyclin-dependent kinase 5, with p35 (CDK5, Homo sapiens, UniProt Q00535)
CDK5: Cyclin-dependent kinase 5 (CDK5, Homo sapiens, UniProt Q00535)

CC(C)(C)c1cc(C=C(C#N)C#N)cc(Br)c1O
remaining activity (CDK5 with p35; enzyme activity, inhibitor; 0.5 µM): 102%

COc1ncccc1-c1cnn2ccc(N3CCN(C(=O)OC(C)C)CC3)nc12
remaining binding (CDK5; binding, competition with immobilised ligand; 1 µM): 100%

Cn1cc(-c2cc(F)cc(N3CCn4c(cc5c4CCCC5)C3=O)c2CO)cc(Nc2ccc(N3CCN(C4COC4)CC3)cn2)c1=O
inhibition (Cyclin-dependent kinase 5, with p25 (CDK5, Homo sapiens, UniProt Q00535); enzyme activity, inhibitor; 0.1 µM): 9%

Nc1ncc(-c2nc(N3CCOCC3)nc(N3CCOCC3)n2)c(C(F)F)n1
remaining binding (CDK5; binding, competition with immobilised ligand; 10 µM): 100%

Cn1cncc1[C@](O)(COc1ccc(C#N)cc1-c1ccc(OC(F)(F)F)cc1)c1ccc(C#N)cc1
remaining binding (CDK5; cell-free assay, competition with immobilised ligand; 1 µM): 92%

Cc1nn(C)cc1-c1nc2c(N3CCN(Cc4ccc(Cl)cc4)CC3)c(Cl)cnc2[nH]1
remaining binding (CDK5; binding, competition with immobilised ligand; 1 µM): 76%

Cn1cc(-c2cccc(N3CCc4c(sc5c4CC(C)(C)C5)C3=O)c2CO)cc(Nc2ccncn2)c1=O
inhibition (CDK5 with p35; enzyme activity, inhibitor; 1 µM): 3%

N#CC1(c2ccccn2)CCN(Cc2cc(C(=O)O)c(=O)n3ccccc23)CC1
remaining binding (CDK5; cell-free assay, competition with immobilised ligand; 1 µM): 100%
